Values after ≈ are worked out from the molar mass of the structure shown. Active and inactive are the calls of the source. No cut-off for these calls is given here.
Columns and labels:
Format in all cases: functional
Bacillus cereus [1] = assay: microbe, parasite or virus in culture; details: ATCC 11778, 24 h
Klebsiella pneumoniae [2] = assay: microbe, parasite or virus in culture; details: ATCC 11298, 24 h, read-out: IZ
[3] = Antioxidant activity assessed as ABTS radical scavenging activity at 400 ug/ml
How it was run: (§1)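 Test samples at 50, 100, 200 and 400 ug/ml were each mixed with 1 ml of freshly prepared ABTS radical cation solution, adjusted to absorbance 0.7–0.9 at 734 nm. Mixtures reacted 2 h in the dark, then absorbance was read at 734 nm against a blank. Scavenging % was taken as the absorbance decrease relative to ABTS solution without test sample.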

[4] = tested on: Radical scavenging activity; assay: Antioxidant activity assessed as DPPH radical scavenging activity at 400 ug/ml
How it was run: (§2)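 Each test sample was mixed with 1 ml DPPH in methanol, incubated at 37 °C for 30 min, and read spectrophotometrically at 517 nm with a blank reading. Scavenging % was expressed as the absorbance decrease at 517 nm relative to DPPH solution without test sample.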

[5] = Antioxidant activity assessed as ABTS radical scavenging activity
How it was run: as §1

Escherichia coli [6] = assay: microbe, parasite or virus in culture; details: ATCC 25922, 24 h, read-out: IZ
Bacillus cereus [7] = assay: Antimicrobial activity against Bacillus cereus ATCC 11778 at 100 ug/ml after 24 hrs by paper disk diffusion method; details: ATCC 11778, 24 h, read-out: IZ
Escherichia coli [8] = assay: microbe, parasite or virus in culture; details: ATCC 25922, 24 h
[9] = tested on: Radical scavenging activity; assay: Antioxidant activity assessed as DPPH radical scavenging activity at 50 ug/ml
How it was run: as §2

[10] = tested on: Radical scavenging activity; assay: Antioxidant activity assessed as DPPH radical scavenging activity at 100 ug/ml
How it was run: as §2

Staphylococcus aureus [11] = assay: microbe, parasite or virus in culture; details: ATCC 9144, 24 h
[12] = Antioxidant activity assessed as ABTS radical scavenging activity at 100 ug/ml
How it was run: as §1

[13] = tested on: Radical scavenging activity; assay: Antioxidant activity assessed as DPPH radical scavenging activity
How it was run: as §2

[14] = Antioxidant activity assessed as ABTS radical scavenging activity at 50 ug/ml
How it was run: as §1

[15] = tested on: Radical scavenging activity; assay: Antioxidant activity assessed as DPPH radical scavenging activity at 200 ug/ml
How it was run: as §2

MCF7 = assay: Cytotoxicity against human MCF7 cells after 24 hrs by MTT assay; details: MCF7, 24 h
How it was run: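 Exponentially growing cells plated at 10⁴ cells/well and allowed to attach, then exposed to test compounds or doxorubicin (dissolved in 0.1% DMSO, diluted in medium; range 1–100) for 24 h; controls received medium with 0.1% DMSO. MTT (1 mg/ml) added for 4 h at 37 °C, formazan dissolved in DMSO, absorbance read at 540 nm; % cytotoxicity calculated from blank-corrected absorbances versus control.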

Staphylococcus aureus [16] = assay: microbe, parasite or virus in culture; details: ATCC 9144, 24 h, read-out: IZ
[17] = Antioxidant activity assessed as ABTS radical scavenging activity at 200 ug/ml
How it was run: as §1

Klebsiella pneumoniae [18] = assay: microbe, parasite or virus in culture; details: ATCC 11298, 24 h

Structure (SMILES) | MIC (Bacillus cereus [1]) [µg/mL] | zone of inhibition at 100 µg/mL (Klebsiella pneumoniae [2]) [mm] | Activity ([3]; at 400 µg/mL) [%] | Activity ([4]; at 400 µg/mL) [%] | IC50 [5] [µg/mL] | zone of inhibition at 100 µg/mL (Escherichia coli [6]) [mm] | zone of inhibition at 100 µg/mL (Bacillus cereus [7]) [mm] | MIC (Escherichia coli [8]) [µg/mL] | Activity ([9]; at 50 µg/mL) [%] | Activity ([10]; at 100 µg/mL) [%] | MIC (Staphylococcus aureus [11]) [µg/mL] | Activity ([12]; at 100 µg/mL) [%] | IC50 [13] [µg/mL] | Activity ([14]; at 50 µg/mL) [%] | Activity ([15]; at 200 µg/mL) [%] | GI50 (MCF7) [µM] | LC50 (concentration killing 50% of cells) (MCF7) [µM] | TGI (MCF7) [µM] | zone of inhibition at 100 µg/mL (Staphylococcus aureus [16]) [mm] | MIC (Klebsiella pneumoniae [18]) [µg/mL] | also measured
N#CC1=C(N)OC(c2c[nH]c3ccccc23)=C(C#N)C1c1ccc(F)cc1 (stereo not given) | 20.3 (≈ 57 µM) | 17 | 26.7 | 36.5 | 960 (≈ 2690 µM) | 18 | 16 | 26.2 (≈ 73.5 µM) | 26.9 | 28.9 | 16.8 (≈ 47.1 µM) | 16.2 | 901.11 (≈ 2530 µM) | 8.4 | 31.4 | 28 | > 100 | 52.4 | 21 | 20.1 (≈ 56.4 µM) | Activity ([17]; at 200 µg/mL): 22.4%
COc1ccc(C2C(C#N)=C(N)OC(c3c[nH]c4ccccc34)=C2C#N)cc1OC (stereo not given) | 25.4 (≈ 63.8 µM) | 17 | 28.1 | 62.9 | 867.28 (≈ 2180 µM) | 17 | 16 | 26.7 (≈ 67 µM) | 55.8 | 57.9 | 31.8 (≈ 79.8 µM) | 19.1 | < 50 | 14.5 | 59.1 | 20.6 | 72.1 | 37.4 | 15 | 21.2 (≈ 53.2 µM) | Activity ([17]; at 200 µg/mL): 26.1%
N#CC1=C(N)OC(c2c[nH]c3ccccc23)=C(C#N)C1c1ccccc1F (stereo not given) | 22.6 (≈ 63.4 µM) | 15 |  |  |  | 15 | 14 | 27.4 (≈ 76.9 µM) |  |  | 23.4 (≈ 65.7 µM) |  |  |  |  | 22.8 | > 100 | 48.2 | 19 | 30.2 (≈ 84.7 µM) | Activity [3]: inactive; Activity [4]: inactive; Activity [5]: inactive; Activity [9]: inactive; Activity [10]: inactive; Activity [12]: inactive; Activity [13]: inactive; Activity [14]: inactive; Activity [15]: inactive; Activity [17]: inactive
N#CC1=C(N)OC(c2c[nH]c3ccccc23)=C(C#N)C1c1ccc2ccccc2c1 (stereo not given) | 23.3 (≈ 60 µM) | 15 |  |  |  | 16 | 15 | 29.4 (≈ 75.7 µM) |  |  | 32.4 (≈ 83.4 µM) |  |  |  |  | 15.5 | 91.5 | 46.6 | 14 | 30.5 (≈ 78.5 µM) | Activity [3]: inactive; Activity [4]: inactive; Activity [5]: inactive; Activity [9]: inactive; Activity [10]: inactive; Activity [12]: inactive; Activity [13]: inactive; Activity [14]: inactive; Activity [15]: inactive; Activity [17]: inactive
N#CC1=C(N)OC(c2c[nH]c3ccccc23)=C(C#N)C1c1ccc(Br)cc1 (stereo not given) | 28 (≈ 67.1 µM) | 16 | 22.7 | 57.8 | 947.09 (≈ 2270 µM) | 15 | 14 | 25.4 (≈ 60.9 µM) | 46.7 | 49.7 | 21.3 (≈ 51 µM) | 14.6 | 117.8 (≈ 282 µM) | 14.2 | 54.3 | 21.8 | > 100 | 48.1 | 20 | 26.3 (≈ 63 µM) | Activity ([17]; at 200 µg/mL): 10.6%
